High-throughput results as filed in PubChem BioAssay.
proCasp3 act – activates human procaspase-3 | recombinant procaspase-3 D3A, Ac-DEVD-pNA absorbance 405 nm | activation, % at 8.5 µM | 330,000 tested, 0.11% active | AID 463141;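 active means activation above the mean of all tested compounds plus 3 SD, cut at about 21% in these data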
Target sequence (P42574 whole entry D9A/D28A/D175A): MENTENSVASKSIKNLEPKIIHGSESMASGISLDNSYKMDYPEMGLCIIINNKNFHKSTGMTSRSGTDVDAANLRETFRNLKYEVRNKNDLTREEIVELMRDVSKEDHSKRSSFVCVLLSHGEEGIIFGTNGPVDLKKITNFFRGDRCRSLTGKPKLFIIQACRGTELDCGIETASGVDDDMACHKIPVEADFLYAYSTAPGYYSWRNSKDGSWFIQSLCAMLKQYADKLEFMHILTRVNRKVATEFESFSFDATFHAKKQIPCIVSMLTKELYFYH
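Assay system – Procaspase-3 D3A mutant · Benchmarks – DMSO low control, extra-enzyme high control · Technique – 405 nm absorbance of p-nitroaniline, reads at 0 and 120 min · Doses – 8.5 µM nominal · Measure – % activation between DMSO and enzyme-spiked controls · Also added – Ac-DEVD-pNA chromogenic peptide substrate · Schedule – 1 h compound preincubation, 2 h substrate hydrolysis at 25 °C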
Neddylation inh – inhibitors of human cullin neddylation | 360,000 tested, 0.58% active | calls only at 25 µM | AID 651699 | TR-FRET cullin neddylation, biochemical | P61081+Q13564; in the data active means inhibition above about 36%
KLK7 zymogen act – activates the human kallikrein-7 zymogen | AID 652039 | P49862 | purified proKLK7, EDANS-DABCYL substrate fluorescence; 100% is mature enzyme control, 0% vehicle | activation, % at 7 µM | 370,000 tested, 0.9% active;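 active means activation above the mean of all tested compounds plus 3 SD, computed per campaign excluding outliers beyond control limits, cut at about 13% in these data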
Target sequence (P49862 whole entry, looked up): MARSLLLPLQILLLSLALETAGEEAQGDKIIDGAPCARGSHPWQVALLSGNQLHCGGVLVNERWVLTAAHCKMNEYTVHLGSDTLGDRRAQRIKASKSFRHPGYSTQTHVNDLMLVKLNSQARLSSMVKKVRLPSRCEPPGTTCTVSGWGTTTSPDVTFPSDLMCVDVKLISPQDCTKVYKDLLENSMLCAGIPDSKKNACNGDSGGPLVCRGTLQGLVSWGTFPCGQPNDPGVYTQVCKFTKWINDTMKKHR
procasp7 counter – counter-screen for procaspase-3 activators: activators of human procaspase-7 | recombinant procaspase-7, Ac-DEVD-pNA absorbance 405 nm; D23A/D198A/D206A triple mutant, cannot self-cleave; scale: DMSO 0, 5 µM enzyme 100 | activation, % at 8.5 µM | 330,000 tested, 0.093% active;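 active means percent activation above the screen-wide mean plus 3 SD, cut at about 25% in these data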
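Assay system: Uncleavable procaspase-7 mutant enzyme / Input: 2 µM procaspase-7 mutant as dispensed / Dosing: single nominal 8.5 µM compound dose, 0.8% DMSO final / Timing: 1 h enzyme–compound preincubation and 2 h substrate reaction, both 25 °C / Detection: p-Nitroaniline absorbance at 405 nm, read at 0 and 120 min / Replication: singlicate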
KLK7 act conf – confirmation of human kallikrein-7 zymogen activators; 3,200 tested, 68% active; shares compounds with KLK7 zymogen act; activation, % at 7 µM; purified proKLK7, EDANS-DABCYL substrate fluorescence; scaled: vehicle 0, mature enzyme 100; AID 686949;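 active means activation, as change over the incubation, above the mean of all tested compounds plus 3 SD, cut at about 13% in these data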
EDANS interfere – optically interferes with EDANS-DABCYL signal, flagging KLK7 hits; AID 686952; EDANS-DABCYL substrate fluorescence interference, no enzyme, 4 h; solvent 0%, active enzyme control 100%; activation, % at 7 µM; 3,200 tested, 80% active; shares compounds with KLK7 zymogen act;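 active means activation above the all-compound mean plus 3 SD, ignoring values outside control-based bounds, cut at about 4.8% in these data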;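 further: value is the 4 h activation minus the activation read at time zero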
EDANS interf – optically interferes with EDANS-DABCYL fluorescence, kallikrein-7 activator counter-screen; EDANS-DABCYL peptide fluorescence interference, no enzyme; 250 tested, 20% active; EC50, µM; shares compounds with KLK7 zymogen act; AID 720493;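 active means compounds that raise the fluorescence signal in this interference counterscreen, with EC50 at or below 10 µM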;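 further: intact quenched peptide substrate alone read at 355 nm excitation and 520 nm emission; signal is fluorescence gain from T0 to T4 after four hours at room temperature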
A number is an active result; 0 = inactive; - = no result shown; ! = a repeat was not active. Hits are enriched below; roughly 1.6% of the tested compounds scored in any of these assays.

SMILES | proCasp3 act | Neddylation inh | KLK7 zymogen act | procasp7 counter | KLK7 act conf | EDANS interfere | others
COc1ccc(-c2cc(=Nc3c(C)n(C)n(-c4ccccc4)c3=O)c3ccccc3o2)cc1 | 0 | - | 39.6 | 0 | 43.5 | 53.4
CN1CCN(NC(=O)c2cc(-c3ccc(Cl)s3)nc3ccccc23)CC1 | 0 | - | 26.4 | 0 | 0 | 0
CCCCN(C)c1c2c(nc3ncnn13)CCCC2 | - | - | 0 | - | - | -
Cn1c2ccsc2c2ncn(Cc3ccccc3F)c(=O)c21 | 0 | 0 | 65 | 0 | 65 | 62
COc1ccc(S(=O)(=O)N2CCN(C)CC2)cc1NC(=O)c1ccccc1 | 0 | 0 | 0 | 0 | - | -
Cc1ccc2nc(N3CCN(C(=O)CCC(=O)O)CC3)nc(-c3ccccc3)c2c1 | 0 | - | 27 | 0 | 0 | 0
COc1ccc2c(c1OC)C(=O)OC2CC(=O)O (stereo not given) | 0 | 0 | 0 | 0 | - | -
CC[C@H](C)/C=C(C)/C=C/c1cc2c(cn1)C(=O)[C@@](C)(OC(C)=O)C(O)=C2Cl | - | - | 86 | - | 108 | 123
COC(=O)c1cc(S(=O)(=O)N2CCCC2=O)c(Cl)cc1Cl | 0 | 0 | 0 | 0 | - | -
Cc1c(NC(=O)C2CCCN(S(=O)(=O)c3cccc4ccccc34)C2)c(=O)n(-c2ccccc2)n1C (stereo not given) | - | - | 0 | - | - | -
CC(C)N1CCC1(C)C(=O)Nc1ccc(-n2cccc2)cc1 (stereo not given) | - | 0 | 0 | - | - | -
O=C(Oc1ccc2c3c(c(=O)oc2c1)CCC3)c1ccco1 | 0 | - | 578 | 0 | 774 | 820
CC[C@]12c3[nH]c4cc(-c5ccco5)ccc4c3CCN1C(=O)[C@@H](CC(=O)NC(C)(C)C)C[C@@H]2C(=O)N1CCN(C(=O)C2CC2)CC1 | 0 | - | 144 | 0 | 203 | 163
c1ccc(Cn2ccnc2C2OCCO2)cc1 | - | 0 | 0 | - | - | -
CCOC(=O)c1cnn2c(C(F)(F)F)cc(-c3ccccc3)nc12 | 0 | - | 18.6 | 0 | 0 | 0
COc1ccc(C2Nc3ccccc3C(=O)N2NC(C)=O)c(OC)c1 (stereo not given) | 0 | - | 21 | 0 | 20 | 16 | EDANS interf=0
Cc1ccc(S(=O)(=O)NCCC(=O)Oc2ccc3ccc(=O)oc3c2)cc1 | 0 | - | 49 | 0 | 613 | 626
OCCNC(=S)Nc1ccc2nsnc2c1 | 0 | 0 | 0 | 0 | - | -
Cc1cccc(C(=O)N=c2c(C#N)cc3c(=O)n4cccc(C)c4nc3n2Cc2ccco2)c1 | 0 | - | 27.1 | 0 | 15.8 | 0 | EDANS interf=0
COc1c2c(cc3ccc(=O)oc13)CCO2 | 0 | - | 20.2 | 0 | 27.9 | 28.8
O=C(NC1CCCc2ccccc21)c1cccc(Br)c1 (stereo not given) | 0 | 0 | 0 | 0 | - | -
Cc1cc(=O)oc2c3c(cc(OCC(=O)NC(Cc4ccc(Cl)cc4)C(=O)O)c12)OC(C)(C)CC3 (stereo not given) | 0 | - | 13.4 | 0 | 0 | 0
O=C1NC(=O)C2(CCCC2c2ccccc2)N1 (stereo not given) | - | 0 | 0 | - | - | -
O=C(Nc1ccccc1)OCCN1C(=O)CCC12CCC(c1ccccc1)CC2 (stereo not given) | - | - | 0 | - | - | -
COc1ccc2cc(CN(CCCN3CCOCC3)Cc3nnnn3C3CCCC3)c(=O)[nH]c2c1 | 0 | - | 16 | 0 | 0 | 0
SMILES | proCasp3 act | Neddylation inh | KLK7 zymogen act | procasp7 counter | KLK7 act conf | EDANS interfere | others
C[n+]1c2cc(N)ccc2cc2ccc(N)cc21 | - | 0 | 34! | - | 56 | 59
COc1ccc2cc(C(=O)C3CCCN(Cc4cccc(C)n4)C3)ccc2c1 (stereo not given) | 0 | - | 45.3 | 0 | 0 | 0
Nc1ccc(-c2nc3ccc([N+](=O)[O-])cc3[nH]2)cc1 | 0 | 0 | 0 | 0 | - | -
COc1cc2c(cc1OC)CN(C(=O)NS(=O)(=O)c1ccc(C)cc1)CC2 | 0 | - | 20 | 0 | 0 | 0
COc1ccc(Cn2cc(CN3CC(N4CCN(Cc5ccccc5F)CC4)CS3(=O)=O)nn2)cc1 (stereo not given) | - | 0 | 0 | - | - | -
C=CCN1[C@@H](C)COc2cc(N3CCCC3)ccc2S1(=O)=O | - | - | 0 | - | - | -
COc1ccc(COC(=O)C2CCN(C(=O)c3ccc(Cl)cc3)CC2)cc1F | 0 | 0 | 0 | 0 | - | -
Cc1cccn2c(=O)c(/C=C(\C#N)C(N)=O)c(Oc3ccccc3)nc12 | 0 | 0 | 15 | 0 | 0 | 0
O=C(CCNC(=O)c1ccc(Cl)cc1)NC1CCCCCC1 | 0 | 0 | 0 | 0 | - | -
O=C(CCCCCN1C(=O)C2C3C=CC(C3)C2C1=O)Nc1ccc2ncccc2c1 (stereo not given) | - | - | 0 | - | - | -
CC[C@@]1(O)C(=O)OCc2c1cc1n(c2=O)Cc2cc3c(CN(C)C)c(O)ccc3nc2-1 | 0 | 0 | 60 | 0 | 70 | 76
CC(=O)Nc1ccc(NC2CCCCC2NS(=O)(=O)c2ccc(Cl)cc2)cc1 (stereo not given) | 0 | 0 | 0 | 0 | - | -
COCCn1c(N)c(S(=O)(=O)c2cccs2)c2nc3ccccc3nc21 | 0 | - | 56 | 0 | 24 | 26
Nc1c2ccccc2nc2ccccc12 | 0 | - | 14! | 0 | 52 | 71
CC(Oc1cccnc1[N+](=O)[O-])C(=O)Nc1cccc(Cl)c1 (stereo not given) | 0 | 0 | 0 | 0 | - | -
CCN(CC)C(=O)COc1ccc2oc(-c3ccco3)cc(=O)c2c1 | 0 | - | 28 | 0 | 52 | 55
O=C(CN1CCN(Cc2ccccc2)CC1)Nc1ccccc1 | 0 | 0 | 0 | 0 | - | -
Nc1ccc2ccc(O)cc2c1 | - | 0 | 0 | - | - | -
CC[C@]12c3[nH]c4cc(-c5ccco5)ccc4c3CCN1C(=O)[C@@H](CC(=O)NCc1ccco1)C[C@@H]2C(=O)N1CCN(C(=O)c2ccco2)CC1 | 0 | - | 134 | 0 | 95 | 104
Cc1oc2c(CN3CCCC3)c(O)ccc2c(=O)c1-c1ccc(Cl)cc1 | 0 | - | 27.2 | 0 | 39.8 | 49.6
COC(=O)[C@]12C[C@H](CC(=O)NCCCCc3ccccc3)C(=O)N(Cc3ccccc3)C1=C[C@H](COCc1ccccc1)O[C@@H]2C | - | - | 0 | - | - | -
CCCc1cc(=O)oc2c3c(cc(OCC(=O)N4CCC[C@H]4C(=O)O)c12)OC(C)(C)CC3 | 0 | - | 40 | 0 | 48 | 69
CCOC(=O)C(=NC(C)CC)NNc1cccc(C(F)(F)F)c1 (stereo not given) | 0 | 0 | 17 | 0 | 22 | 26
CC[C@@]1(O)C(=O)OCc2c1cc1n(c2=O)Cc2cc3c(N)cccc3nc2-1 | 0 | 0 | 27 | 0 | 78 | 90
Cc1cc(N2CCN(C)CC2)nc2ccc(NC(=O)c3ccc4c(c3)OCO4)cc12 | 0 | 0 | 19 | 0 | 0 | 6.9
O=C(O)CCC(=O)NN1C(=O)c2ccccc2NC1c1ccco1 (stereo not given) | 0 | - | 15 | 0 | 49 | 16 | EDANS interf=0
O=C(COC(=O)c1ccccc1Br)NCC1CCCCC1 | 0 | 0 | 0 | 0 | - | -
CN(CCOC(=O)c1cc2ccccc2o1)C1CN(Cc2cn(Cc3ccc([N+](=O)[O-])cc3)nn2)S(=O)(=O)C1 (stereo not given) | - | - | 0 | - | - | -
O=C(COC(=O)c1cc(Br)ccc1O)NNC(=O)c1ccc(Cl)cc1 | 0 | 0 | 17.1 | 0 | 19.5 | 18.8
O=C(NCCCN1CCOCC1)c1cc2nc(-c3ccco3)cc(C(F)(F)F)n2n1 | 0 | - | 15 | 0 | 14 | 11 | EDANS interf=0
